From ChEMBL document CHEMBL1131161 (J Med Chem, 1998)

Experiments:
[1] = target: T1, Progesterone receptor (Homo sapiens, UniProt P06401); test: Binding affinity against human progesterone receptor
T1 sequence (P06401 whole entry): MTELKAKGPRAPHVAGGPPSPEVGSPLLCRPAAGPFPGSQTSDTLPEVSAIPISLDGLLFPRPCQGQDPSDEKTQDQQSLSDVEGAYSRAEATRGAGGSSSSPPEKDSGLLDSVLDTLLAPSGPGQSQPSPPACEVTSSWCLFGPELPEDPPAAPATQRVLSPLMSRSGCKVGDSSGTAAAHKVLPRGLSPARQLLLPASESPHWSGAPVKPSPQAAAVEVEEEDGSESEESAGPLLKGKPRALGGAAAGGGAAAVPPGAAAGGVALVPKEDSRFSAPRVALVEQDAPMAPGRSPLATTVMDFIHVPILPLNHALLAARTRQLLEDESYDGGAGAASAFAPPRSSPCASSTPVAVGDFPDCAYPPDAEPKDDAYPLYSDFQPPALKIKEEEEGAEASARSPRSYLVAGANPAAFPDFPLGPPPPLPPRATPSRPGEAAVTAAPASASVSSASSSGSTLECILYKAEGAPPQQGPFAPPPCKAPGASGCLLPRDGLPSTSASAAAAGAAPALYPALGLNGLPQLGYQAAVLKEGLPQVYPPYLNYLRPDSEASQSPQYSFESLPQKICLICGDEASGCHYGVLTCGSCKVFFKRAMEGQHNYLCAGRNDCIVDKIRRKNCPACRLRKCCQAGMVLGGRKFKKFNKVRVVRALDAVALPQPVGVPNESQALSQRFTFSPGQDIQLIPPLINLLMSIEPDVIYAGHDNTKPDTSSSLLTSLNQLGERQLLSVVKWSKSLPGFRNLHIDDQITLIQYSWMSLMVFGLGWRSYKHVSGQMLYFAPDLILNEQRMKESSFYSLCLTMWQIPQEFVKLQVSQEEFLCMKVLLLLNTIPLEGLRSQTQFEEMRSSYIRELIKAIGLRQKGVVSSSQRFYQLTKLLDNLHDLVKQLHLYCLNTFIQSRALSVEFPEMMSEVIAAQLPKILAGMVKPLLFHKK

[2] = target: T2, Androgen receptor (Homo sapiens, UniProt P10275)
T2 sequence (P10275 whole entry): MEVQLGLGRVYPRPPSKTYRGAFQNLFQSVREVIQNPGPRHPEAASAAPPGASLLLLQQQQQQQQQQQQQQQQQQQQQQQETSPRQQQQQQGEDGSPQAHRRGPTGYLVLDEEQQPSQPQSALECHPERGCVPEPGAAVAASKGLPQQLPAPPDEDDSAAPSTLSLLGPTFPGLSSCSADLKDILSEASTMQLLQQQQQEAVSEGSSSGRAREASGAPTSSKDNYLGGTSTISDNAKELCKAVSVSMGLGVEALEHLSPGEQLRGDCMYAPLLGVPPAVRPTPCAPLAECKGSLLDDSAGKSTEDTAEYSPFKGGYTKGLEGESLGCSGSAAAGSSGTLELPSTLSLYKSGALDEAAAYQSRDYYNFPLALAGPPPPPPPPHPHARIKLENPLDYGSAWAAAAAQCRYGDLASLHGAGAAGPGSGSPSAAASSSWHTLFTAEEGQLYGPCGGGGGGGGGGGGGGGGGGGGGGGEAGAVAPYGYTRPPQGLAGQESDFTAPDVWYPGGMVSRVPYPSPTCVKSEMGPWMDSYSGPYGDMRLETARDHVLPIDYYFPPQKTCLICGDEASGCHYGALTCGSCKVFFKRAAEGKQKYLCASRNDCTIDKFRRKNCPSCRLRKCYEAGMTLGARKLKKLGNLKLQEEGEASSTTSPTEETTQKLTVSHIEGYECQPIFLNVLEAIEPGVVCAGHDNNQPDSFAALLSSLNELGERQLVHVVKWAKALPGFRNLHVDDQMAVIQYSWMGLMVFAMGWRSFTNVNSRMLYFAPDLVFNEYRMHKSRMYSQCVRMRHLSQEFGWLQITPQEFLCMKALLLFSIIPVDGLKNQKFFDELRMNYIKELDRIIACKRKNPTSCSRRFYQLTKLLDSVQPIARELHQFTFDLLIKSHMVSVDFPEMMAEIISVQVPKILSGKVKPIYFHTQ

[3] = target: T3, Glucocorticoid receptor (Homo sapiens, UniProt P04150); test: Inhibitory activity (IC50) against human glucocorticoid receptor expressed in CV-1 cells; assay type: cell-based
T3 sequence (P04150 whole entry): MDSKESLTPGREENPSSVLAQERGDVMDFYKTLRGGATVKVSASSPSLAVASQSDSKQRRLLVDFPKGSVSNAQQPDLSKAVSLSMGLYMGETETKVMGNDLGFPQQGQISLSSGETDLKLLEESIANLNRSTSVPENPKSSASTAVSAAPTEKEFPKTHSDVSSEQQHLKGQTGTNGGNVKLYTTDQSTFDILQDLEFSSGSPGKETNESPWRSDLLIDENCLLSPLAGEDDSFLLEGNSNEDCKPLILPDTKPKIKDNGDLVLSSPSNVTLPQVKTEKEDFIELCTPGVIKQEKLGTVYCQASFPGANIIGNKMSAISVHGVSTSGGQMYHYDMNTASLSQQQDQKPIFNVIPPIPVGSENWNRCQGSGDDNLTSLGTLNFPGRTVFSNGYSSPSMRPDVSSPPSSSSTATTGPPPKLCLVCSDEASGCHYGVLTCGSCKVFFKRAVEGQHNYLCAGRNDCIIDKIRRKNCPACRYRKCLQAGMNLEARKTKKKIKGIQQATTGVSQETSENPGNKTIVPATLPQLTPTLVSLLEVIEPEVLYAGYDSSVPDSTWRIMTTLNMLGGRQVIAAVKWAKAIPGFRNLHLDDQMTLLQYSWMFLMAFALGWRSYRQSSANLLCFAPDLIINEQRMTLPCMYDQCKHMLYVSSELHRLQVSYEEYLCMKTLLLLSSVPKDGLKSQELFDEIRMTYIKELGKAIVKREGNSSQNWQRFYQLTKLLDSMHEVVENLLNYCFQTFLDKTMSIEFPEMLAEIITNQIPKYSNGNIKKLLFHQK
Procedure, shortened: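 Cotransfection assays in CV-1 cells with a luciferase reporter, read as normalized LUC expression. In antagonist mode, the reference agonists were DHT for hAR, dexamethasone for hGR and aldosterone for hMR. Antagonist efficacy was expressed as the percent of maximal inhibition of the agonist. Values are means of at least three separate experiments in triplicate, or of two experiments.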

[4] = target: T1, Progesterone receptor; test: Effective concentration (EC50) against human progesterone receptor expressed in CV-1 cell; assay type: functional, cell-based
[5] = tested on: CV-1; test: Inhibitory concentration in CV-1 cell; assay type: functional, cell-based, Cercopithecidae; conditions: Chlorocebus aethiops
[6] = target: Estrogen receptor (Homo sapiens, UniProt Q92731+P03372); conditions: cv-1
[7] = target: T3, Glucocorticoid receptor; test: biochemical

Ki [1] [nM]	Ki [2] [nM]	IC50 [3] [nM]	EC50 [4] [nM]	IC50 [5] [nM]	IC50 [6] [nM]	Ki [7] [nM]	SMILES
1.5	887	371	14.7	> 10000	> 10000	173	CC1=CC(C)(C)Nc2ccc3c(c21)/C(=C/c1cc(F)ccc1F)Oc1ccccc1-3
3.6	> 1000	1650	14.7	> 10000	> 10000	237	CC1=CC(C)(C)Nc2ccc3c(c21)/C(=C/c1ccc(F)c(F)c1)Oc1ccccc1-3

SMILES	Ki [1] [nM]	Ki [2] [nM]	IC50 [3] [nM]	EC50 [4] [nM]	IC50 [5] [nM]	IC50 [6] [nM]	Ki [7] [nM]
CC1=CC(C)(C)Nc2ccc3c(c21)/C(=C/c1ccccc1C)Oc1ccccc1-3	0.66	844	1050	5.7	> 10000	< 20	564
